24 sequences from the EternaBench riboswitch data can be followed below.

One may read the apparent Kd as the concentration giving half-maximal binding under the conditions of the assay.

This series deals with MS2 coat protein. Briefly: apparent Kd, MS2 coat protein; higher = weaker binding; RNA-MaP array; FMN 200 µM where present. The method in brief: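 The apparent Kd comes from binding curves fitted cluster by cluster, filtered, and summarised as a median. Those curves followed SNAP-549-labelled MS2 coat protein from 0.7 or 1.5 nM, doubling to 3 µM, on Illumina sequencing-chip clusters where stalled E. coli RNA polymerase had transcribed the designs, without and then with constant ligand. The buffer was 100 mM Tris-HCl pH 7.5, 80 mM KCl, 4 mM MgCl2, BSA, DTT, yeast tRNA and Tween-20, and green signal was normalised to red-channel RNA signal and control-cluster median Fmax.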

Where [1] appears, read: designed as: OFF switch for flavin mononucleotide, no ligand.
Setting [2] is: ligand present: flavin mononucleotide, designed as: OFF switch for flavin mononucleotide.
Where [3] appears, read: designed as: ON switch for flavin mononucleotide, no ligand.
[4] abbreviates: ligand present: flavin mononucleotide, designed as: ON switch for flavin mononucleotide.

As for “AGCUAGUGAGGAUAUACGAACAUGUCAAAAGACGUGAAUAAACAUGAGGAUCACCCAUGUAGAAGGCACUAGCA”, the “apparent Kd” value amounted to 0.0175 µM under setting [1] and 0.0162 µM under setting [2].
Regarding “ACACAUGAGGAUCACCCAUGUAGCUGGCGUCUGCACCAGCCACAGGAUAUACGGCAACACAAACCGUAGAAGGGUGAUAAACAC”, the “apparent Kd” value by setting is: under setting [3], 0.0563 µM; under setting [4], 0.0273 µM.
On to “AUAUCAAGCAAGGAUAUGCAAAUGGUUAUUUAUGCAGAAGGUGCAACAUGAGGAUCACCCAUGUUUCUGGGUUU”, for which the “apparent Kd” value under setting [1] amounted to 0.0644 µM and the “apparent Kd” value under setting [2] was found to be 0.101 µM.
For “AGUGUGUGGCAGGAUAUUCUGUUGGUUAGGACAGAAGAAGGGUCUACAUGAGGAUCACCCAUGUAAGCGGUUGA” the same measures were 0.251 µM and 0.428 µM.
On to “GUUAUGCGAGGAUAUACAUGAGGAUCACCCAUGUAAUCUGGUGGCGUGAAAAUAAAGUGUAGAAGGCGCUGACC”, for which the “apparent Kd” value is, setting by setting: under setting [1], 0.0176 µM; under setting [2], 0.0319 µM.
Regarding “GUGAUAUUGUAAGGAUAUACUCUGUGAUGAAGAGUAGAAGGUACUUACAUGAGGAUCACCCAUGUUUAACGAGAUACUAAUCGU”, the “apparent Kd” value was 0.198 µM under setting [3] and 0.0769 µM under setting [4].
For “AGCUGUGGCCGAGGAUAUCUAACAAUCCAAACCGAAAUAUAAUCGGACAUGAGGAUCACCCAUGUAGAGAAGGCGGUCUCAGCA”, the “apparent Kd” value came out at 0.0481 µM under setting [1] and 0.065 µM under setting [2].
On to “AUAUAUGCCCAGAAGGUGCCAGCGAGAGCUGCACAUGAGGAUCACCCAUGUUGUCGGUGACGACGCAAGGAUAUGGGCAUAUAU”, for which the “apparent Kd” value came out at 0.0245 µM under setting [3] and 0.00726 µM under setting [4].
As for “AAUUUGCACGCAGGAUAUCGAUAUAAAAGCUGACGAGAAGGGCGGUACAUGAGGAUCACCCAUGUGAACGCCGGGUGGUCUCGU”, the “apparent Kd” value by setting is: under setting [1], 0.00655 µM; under setting [2], 0.00934 µM.
For “GUUCAGUCAGGAUAUUUGUAACGCUCGGUAUCGAGUGGUAAGAAGAAGGGACAUGAGGAUCACCCAUGUCAGUA”, the “apparent Kd” value reads like this: under setting [1], 0.0201 µM; under setting [2], 0.0176 µM.
With “UCAUGCAUAGCGAUAUGAUCGAGAGAUCAUGUCGCUAAAUUUAGAAGGACAUGAGGAUCACCCAUGUAGGAUAUGGGAGCAUGG”, the “apparent Kd” value is 0.292 µM under setting [3] and 0.0319 µM under setting [4].
For the sequence “GUAGCAUGCCAAGGAUAUUCAUAUAGUAGGCAAACAUGAGGAUCACCCAUGUAAUGAUAGCAGUGGGAGAAGGUGGGAUGCUAC”, the “apparent Kd” value reads like this: under setting [3], 0.0475 µM; under setting [4], 0.0222 µM.
As to “CAUUAAUUGAUUAUUGAAUAUUUACAGGAUAUGUUACAUGAGGAUCACCCAUGUAAAUAUGGGUUACAGAAGGGUAUUUAUAGA”, the “apparent Kd” value is, setting by setting: under setting [1], 0.0362 µM; under setting [2], 0.0325 µM.
Turning to “GAUCUGUGGCUUUCGCUUUGUUCACAUGAGGAUCACCCAUGUAGAAGGUAGCGGUUGAAAUUCGCUGAGGAUAUACAUAGGUGC”, the “apparent Kd” value by setting is: under setting [1], 0.0244 µM; under setting [2], 0.0527 µM.
In the case of “GUGCGGUAGGAGAAGGACGGCGGGUUCUUUUCAUACAUGAGGAUCACCCAUGUAGGAUAUCCUACCUCACGCGGCCUACUACAG”, the “apparent Kd” value reads like this: under setting [1], 0.00861 µM; under setting [2], 0.0135 µM.
With “ACCAAUGCAGGAUAUACAUGAGGAUCACCCAUGUAUAACCUACAUAGAUGAUUAUCAUGUAGAAGGGCAUUGGA”, the “apparent Kd” value is, setting by setting: under setting [1], 0.0117 µM; under setting [2], 0.00843 µM.
For the sequence “CCUUCACAUGAGGAUCACCCAUGUCCUAGUCCGUCAGGAUAUAGCCUGCAUCCGCUGUGGCUAGAAGGGACUGCUG”, the “apparent Kd” value was determined as 0.135 µM under setting [3] and 0.207 µM under setting [4].
As for “AAUAACAGAGGAUAUACUAUUUUAUGUAUUUAUUAUUUUGAACAUGAGGAUCACCCAUGUAGAAGGCUGAGUAA”, the “apparent Kd” value reads like this: under setting [1], 0.0275 µM; under setting [2], 0.0231 µM.
Regarding “AAAAGACAUGAGGAUCACCCAUGUCAAAACGUGGGAGGAUAUGUAUGGAAACCAGACUGUACAGAAGGCCUCUGUC”, the “apparent Kd” value is 0.0417 µM under setting [3] and 0.131 µM under setting [4].
Regarding “UCGUAUAAGGGCAUUACACAUGAGGAUCACCCAUGUACGUUAGAGGAUAUGCAUUUCAGUUGAACGUAGAAGGCUAGAGAAGGG”, the “apparent Kd” value under setting [1] is 0.117 µM and the “apparent Kd” value under setting [2] came to 0.103 µM.
In the case of “GCACAUGAUACAGGAUAUGUUUAGGAUUUUAUAUACAGUUAUUUUAUUUUGACAGAAGGGUAUACAUGAGGAUCACCCAUGUGC”, the “apparent Kd” value is, setting by setting: under setting [1], 0.0872 µM; under setting [2], 0.0581 µM.
For “AUCAGCUCGUCAGGAUAUACUUCACUGCGUCAGCAGUGUGGUAAGAUCACAUGAGGAUCACCCAUGUAGAAGGGACGAGCUGAU”, the “apparent Kd” value came out at 0.006 µM under setting [1] and 0.00871 µM under setting [2].
For the sequence “GCCAUCGGGUGAGGAUAUAAAAUUAUGAUUAAAUUAGAAGGCAUCUCAUAAGACAUGAGGAUCACCCAUGUAGUUAAGAUGGCA”, the “apparent Kd” value is, setting by setting: under setting [3], 0.0906 µM; under setting [4], 0.0319 µM.
Take “AGGCGUGCUGAGGAUAUACUACCGGUUGCGAUAGUAGAAGGUAGCACAUGAGGAUCACCCAUGUGGUCAGAUGC”: the “apparent Kd” value reads like this: under setting [1], 0.024 µM; under setting [2], 0.0646 µM.
